# Active and inactive are the calls of the source. The rule behind the calls is not given here.
# How the values were obtained:
# [1] = test system: GEN2.2; experiment: Inhibition of CL097 induced IKKalpha/beta phosphorylation level in human GEN2.2 cells at 1 uM preincubated with compound for 1 hr followed by CL097 stimulation and measured after 30 mins by Western blot analysis; assay type: functional, cell-based
# [2] = target: Diacylglycerol kinase alpha (Homo sapiens) (UniProt P23743); experiment: Inhibition of DGKA ATP labeling site harbouring in human A-375 cells at 0.5 uM by KiNativ Profiling analysis relative to control; assay type: cell-based
# Method in brief: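 Live A375 melanoma cells were treated with compound at 0.5 or 5 μM, then lysed. Lysates were labeled with a lysine-reactive ATP or ADP-biotin probe. The read-out was protection of each kinase probe-labeling site from labeling, relative to control.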
# [3] = target: Proto-oncogene tyrosine-protein kinase Src (Homo sapiens, UniProt P12931); experiment: Inhibition of SRC (unknown origin) Lys1 labeling site by KiNativ Profiling analysis
# [4] = target: TRAF2 and NCK-interacting protein kinase (Homo sapiens) (UniProt Q9UKE5); experiment: Inhibition of ZC2 Lys2 labeling site in human A-375 cells at 0.5 uM by KiNativ Profiling analysis relative to control; assay type: cell-based
# [5] = target: Protein kinase C alpha type (Homo sapiens) (UniProt P17252); experiment: Inhibition of PKCa Lys2 labeling site in human A-375 cells at 0.05 uM by KiNativ Profiling analysis relative to control; assay type: cell-based
# [6] = target: Mitogen-activated protein kinase kinase kinase kinase 4 (Homo sapiens, UniProt O95819); experiment: Inhibition of ZC1/HGK Lys2 labeling site in human A-375 cells at 0.05 uM by KiNativ Profiling analysis relative to control; assay type: cell-based
# [7] = target: Tyrosine-protein kinase CSK (Homo sapiens, UniProt P41240); experiment: Inhibition of CSK (unknown origin) ACT labeling site by KiNativ Profiling analysis
# [8] = target: Mitogen-activated protein kinase 9 (Homo sapiens, UniProt P45984); experiment: Inhibition of JNK2 Lys2 labeling site in human A-375 cells at 0.5 uM by KiNativ Profiling analysis relative to control; assay type: cell-based
# [9] = target: T1, Serine/threonine-protein kinase TAO2 (Homo sapiens) (UniProt Q9UL54); experiment: Inhibition of TAO2 Lys2 labeling site in human A-375 cells at 0.5 uM by KiNativ Profiling analysis relative to control; assay type: cell-based
# T1 sequence (whole entry): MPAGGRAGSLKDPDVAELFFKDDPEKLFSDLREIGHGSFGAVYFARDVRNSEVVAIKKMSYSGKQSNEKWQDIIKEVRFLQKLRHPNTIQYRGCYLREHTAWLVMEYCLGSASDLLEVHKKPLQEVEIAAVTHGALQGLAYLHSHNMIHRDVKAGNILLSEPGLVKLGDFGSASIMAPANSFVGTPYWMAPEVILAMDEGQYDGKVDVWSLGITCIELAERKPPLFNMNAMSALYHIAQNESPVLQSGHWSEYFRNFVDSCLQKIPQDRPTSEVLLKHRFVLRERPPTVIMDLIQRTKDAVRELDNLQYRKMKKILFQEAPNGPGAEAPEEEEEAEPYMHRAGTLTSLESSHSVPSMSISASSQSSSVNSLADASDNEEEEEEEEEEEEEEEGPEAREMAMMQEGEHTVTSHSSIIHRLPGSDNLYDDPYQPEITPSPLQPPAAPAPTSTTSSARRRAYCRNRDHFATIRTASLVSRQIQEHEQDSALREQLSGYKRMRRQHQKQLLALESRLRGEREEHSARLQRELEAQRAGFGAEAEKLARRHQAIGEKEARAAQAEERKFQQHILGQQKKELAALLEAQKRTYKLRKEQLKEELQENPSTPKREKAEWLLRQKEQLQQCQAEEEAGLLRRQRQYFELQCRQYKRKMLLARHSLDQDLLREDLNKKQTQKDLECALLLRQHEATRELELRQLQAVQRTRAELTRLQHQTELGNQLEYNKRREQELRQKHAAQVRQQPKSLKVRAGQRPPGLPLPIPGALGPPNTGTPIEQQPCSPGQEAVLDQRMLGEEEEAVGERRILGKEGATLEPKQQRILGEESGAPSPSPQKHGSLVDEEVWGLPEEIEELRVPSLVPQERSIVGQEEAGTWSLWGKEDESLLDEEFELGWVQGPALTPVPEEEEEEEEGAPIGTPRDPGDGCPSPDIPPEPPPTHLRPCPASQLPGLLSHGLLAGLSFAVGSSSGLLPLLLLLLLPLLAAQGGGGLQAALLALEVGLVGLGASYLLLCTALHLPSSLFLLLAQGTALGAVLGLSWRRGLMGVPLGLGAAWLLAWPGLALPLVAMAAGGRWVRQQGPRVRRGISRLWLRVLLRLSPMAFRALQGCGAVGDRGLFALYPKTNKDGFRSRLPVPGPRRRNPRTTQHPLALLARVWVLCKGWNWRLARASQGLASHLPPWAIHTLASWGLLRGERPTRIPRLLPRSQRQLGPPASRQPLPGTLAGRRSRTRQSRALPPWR
# [10] = target: Tyrosine-protein kinase ABL2 (Homo sapiens, UniProt P42684); experiment: Inhibition of ARG ACT labeling site in human A-375 cells at 5 uM by KiNativ Profiling analysis relative to control; assay type: cell-based
# Method in brief: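 Intact A375 melanoma cells were treated with compound at 5 or 0.5 μM, then lysed. Lysate kinases were labeled with a lysine-reactive ATP or ADP-biotin probe (KiNativ). Inhibition is read as protection of each kinase labeling site from probe labeling.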
# [11] = target: Ribosomal protein S6 kinase alpha-2 (Homo sapiens) (UniProt Q15349); experiment: Inhibition of RSK3 Protein Kinase Domain in human A-375 cells at 0.5 uM by KiNativ Profiling analysis relative to control; assay type: cell-based
# Method in brief: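 Live A375 melanoma cells treated with compound at 5 or 0.5 μM, then lysed. Lysate kinases were labeled with a lysine-reactive ATP or ADP-biotin probe. Inhibition was read as protection of labeling sites from the probe.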
# Chain of Tyrosine-protein kinase CSK (P41240 whole entry): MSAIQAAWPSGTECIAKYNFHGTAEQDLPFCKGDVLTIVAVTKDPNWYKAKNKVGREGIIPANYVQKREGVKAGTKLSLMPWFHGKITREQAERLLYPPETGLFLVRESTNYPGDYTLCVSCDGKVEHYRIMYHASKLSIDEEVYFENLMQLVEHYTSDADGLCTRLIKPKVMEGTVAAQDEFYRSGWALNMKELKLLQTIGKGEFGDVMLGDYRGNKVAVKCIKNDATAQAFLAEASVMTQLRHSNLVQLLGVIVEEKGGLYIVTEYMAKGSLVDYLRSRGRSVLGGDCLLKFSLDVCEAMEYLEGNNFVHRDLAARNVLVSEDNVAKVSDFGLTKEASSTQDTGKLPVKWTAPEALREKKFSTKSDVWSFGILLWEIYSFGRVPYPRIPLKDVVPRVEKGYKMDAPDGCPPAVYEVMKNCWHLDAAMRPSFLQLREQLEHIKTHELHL
# Chain of Tyrosine-protein kinase ABL2 (P42684 whole entry): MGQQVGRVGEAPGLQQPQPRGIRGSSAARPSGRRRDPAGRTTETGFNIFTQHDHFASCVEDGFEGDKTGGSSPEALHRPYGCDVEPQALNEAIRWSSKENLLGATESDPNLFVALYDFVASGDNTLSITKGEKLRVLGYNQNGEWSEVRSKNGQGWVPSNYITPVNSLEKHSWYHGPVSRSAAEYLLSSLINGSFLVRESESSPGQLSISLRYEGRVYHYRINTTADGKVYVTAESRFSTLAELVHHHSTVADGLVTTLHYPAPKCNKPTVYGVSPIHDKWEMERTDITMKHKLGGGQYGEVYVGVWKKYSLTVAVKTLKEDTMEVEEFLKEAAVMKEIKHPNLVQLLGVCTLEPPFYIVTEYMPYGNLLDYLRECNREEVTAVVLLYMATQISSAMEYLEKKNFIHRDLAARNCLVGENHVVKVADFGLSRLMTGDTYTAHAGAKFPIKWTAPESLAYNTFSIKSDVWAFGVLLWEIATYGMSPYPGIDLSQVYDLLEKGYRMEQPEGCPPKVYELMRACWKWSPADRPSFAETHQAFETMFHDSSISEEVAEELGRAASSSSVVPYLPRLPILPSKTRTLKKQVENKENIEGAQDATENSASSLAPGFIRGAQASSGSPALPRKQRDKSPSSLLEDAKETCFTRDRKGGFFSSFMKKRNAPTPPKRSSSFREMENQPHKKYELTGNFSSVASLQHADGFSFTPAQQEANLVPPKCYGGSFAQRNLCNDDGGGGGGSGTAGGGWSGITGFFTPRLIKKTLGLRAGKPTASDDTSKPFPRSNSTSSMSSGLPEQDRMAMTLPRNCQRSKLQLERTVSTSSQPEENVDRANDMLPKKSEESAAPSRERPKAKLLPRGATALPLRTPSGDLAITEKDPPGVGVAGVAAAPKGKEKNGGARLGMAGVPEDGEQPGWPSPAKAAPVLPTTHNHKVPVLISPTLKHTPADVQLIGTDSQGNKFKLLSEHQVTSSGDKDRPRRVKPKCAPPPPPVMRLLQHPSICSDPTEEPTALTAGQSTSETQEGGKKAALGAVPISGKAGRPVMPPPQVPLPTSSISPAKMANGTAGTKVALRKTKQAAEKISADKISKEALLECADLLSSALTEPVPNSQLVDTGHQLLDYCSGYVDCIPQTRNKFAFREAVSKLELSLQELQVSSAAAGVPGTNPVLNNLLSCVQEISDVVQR
# Chain of Mitogen-activated protein kinase kinase kinase kinase 4 (O95819 2-1239 limits assumed): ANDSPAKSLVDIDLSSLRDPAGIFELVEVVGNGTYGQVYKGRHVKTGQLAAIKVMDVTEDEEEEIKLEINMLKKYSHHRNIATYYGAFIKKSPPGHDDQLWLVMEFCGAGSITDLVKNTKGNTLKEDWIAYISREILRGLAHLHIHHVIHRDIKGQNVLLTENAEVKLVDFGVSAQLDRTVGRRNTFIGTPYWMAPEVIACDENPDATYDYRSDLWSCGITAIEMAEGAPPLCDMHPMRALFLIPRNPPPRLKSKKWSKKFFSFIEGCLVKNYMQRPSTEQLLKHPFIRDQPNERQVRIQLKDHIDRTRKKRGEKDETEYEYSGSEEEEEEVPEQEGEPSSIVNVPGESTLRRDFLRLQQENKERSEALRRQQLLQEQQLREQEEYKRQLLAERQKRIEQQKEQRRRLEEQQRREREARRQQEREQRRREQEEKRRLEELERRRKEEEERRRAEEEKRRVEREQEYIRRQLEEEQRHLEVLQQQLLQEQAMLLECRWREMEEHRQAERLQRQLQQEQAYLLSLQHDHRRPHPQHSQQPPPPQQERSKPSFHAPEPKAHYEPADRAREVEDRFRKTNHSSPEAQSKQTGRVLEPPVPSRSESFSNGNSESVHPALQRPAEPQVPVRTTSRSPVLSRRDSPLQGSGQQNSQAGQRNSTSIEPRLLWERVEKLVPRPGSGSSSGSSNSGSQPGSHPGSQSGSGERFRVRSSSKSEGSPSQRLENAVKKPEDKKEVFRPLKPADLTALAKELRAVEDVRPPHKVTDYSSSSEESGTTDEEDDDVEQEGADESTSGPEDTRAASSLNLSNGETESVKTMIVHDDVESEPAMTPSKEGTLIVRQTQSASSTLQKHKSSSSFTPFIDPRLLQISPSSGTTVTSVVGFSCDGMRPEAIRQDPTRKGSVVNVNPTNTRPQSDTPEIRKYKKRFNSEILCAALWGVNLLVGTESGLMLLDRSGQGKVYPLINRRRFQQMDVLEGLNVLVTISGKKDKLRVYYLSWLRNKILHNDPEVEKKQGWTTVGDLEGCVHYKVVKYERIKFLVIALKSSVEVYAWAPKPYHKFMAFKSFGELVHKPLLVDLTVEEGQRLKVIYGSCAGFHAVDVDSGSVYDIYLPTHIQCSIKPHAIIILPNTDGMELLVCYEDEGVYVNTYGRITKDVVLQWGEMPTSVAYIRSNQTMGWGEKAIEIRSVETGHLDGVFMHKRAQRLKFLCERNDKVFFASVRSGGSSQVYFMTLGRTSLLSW
# Chain of TRAF2 and NCK-interacting protein kinase (Homo sapiens) (Q9UKE5 whole entry, looked up): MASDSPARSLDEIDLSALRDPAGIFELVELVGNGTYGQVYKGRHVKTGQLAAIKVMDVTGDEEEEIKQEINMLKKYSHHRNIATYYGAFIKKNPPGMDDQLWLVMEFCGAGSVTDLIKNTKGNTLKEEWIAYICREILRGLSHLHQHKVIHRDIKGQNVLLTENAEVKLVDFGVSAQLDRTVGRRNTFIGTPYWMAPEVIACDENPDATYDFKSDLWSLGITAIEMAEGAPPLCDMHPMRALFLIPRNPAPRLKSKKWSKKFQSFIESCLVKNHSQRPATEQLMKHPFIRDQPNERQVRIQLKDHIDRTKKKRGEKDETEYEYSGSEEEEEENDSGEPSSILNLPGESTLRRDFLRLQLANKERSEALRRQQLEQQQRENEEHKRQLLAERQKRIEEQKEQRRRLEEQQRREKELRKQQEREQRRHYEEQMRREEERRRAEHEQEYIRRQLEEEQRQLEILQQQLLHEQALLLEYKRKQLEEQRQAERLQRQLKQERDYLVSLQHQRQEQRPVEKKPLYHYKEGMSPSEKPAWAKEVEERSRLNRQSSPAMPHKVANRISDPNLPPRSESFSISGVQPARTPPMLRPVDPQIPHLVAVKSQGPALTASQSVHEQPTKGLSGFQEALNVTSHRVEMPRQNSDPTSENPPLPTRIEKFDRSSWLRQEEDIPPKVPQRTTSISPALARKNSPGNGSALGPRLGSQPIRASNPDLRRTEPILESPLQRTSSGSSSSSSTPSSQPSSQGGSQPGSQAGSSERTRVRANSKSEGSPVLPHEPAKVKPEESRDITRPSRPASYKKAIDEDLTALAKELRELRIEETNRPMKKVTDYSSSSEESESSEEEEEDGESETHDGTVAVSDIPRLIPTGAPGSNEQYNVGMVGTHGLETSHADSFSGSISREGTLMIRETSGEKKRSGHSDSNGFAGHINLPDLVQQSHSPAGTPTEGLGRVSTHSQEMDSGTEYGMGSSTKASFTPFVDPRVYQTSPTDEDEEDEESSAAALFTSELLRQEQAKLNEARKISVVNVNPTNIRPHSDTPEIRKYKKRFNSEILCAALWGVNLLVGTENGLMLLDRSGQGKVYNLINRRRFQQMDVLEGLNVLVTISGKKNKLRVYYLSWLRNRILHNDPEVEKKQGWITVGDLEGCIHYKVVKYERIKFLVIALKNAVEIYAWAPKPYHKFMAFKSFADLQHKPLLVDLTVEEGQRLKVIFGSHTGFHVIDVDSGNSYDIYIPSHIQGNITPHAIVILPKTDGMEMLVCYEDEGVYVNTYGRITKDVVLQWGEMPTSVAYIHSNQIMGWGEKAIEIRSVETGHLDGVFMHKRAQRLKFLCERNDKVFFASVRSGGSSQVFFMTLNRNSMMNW
# Chain of Proto-oncogene tyrosine-protein kinase Src (P12931 2-536 limits assumed): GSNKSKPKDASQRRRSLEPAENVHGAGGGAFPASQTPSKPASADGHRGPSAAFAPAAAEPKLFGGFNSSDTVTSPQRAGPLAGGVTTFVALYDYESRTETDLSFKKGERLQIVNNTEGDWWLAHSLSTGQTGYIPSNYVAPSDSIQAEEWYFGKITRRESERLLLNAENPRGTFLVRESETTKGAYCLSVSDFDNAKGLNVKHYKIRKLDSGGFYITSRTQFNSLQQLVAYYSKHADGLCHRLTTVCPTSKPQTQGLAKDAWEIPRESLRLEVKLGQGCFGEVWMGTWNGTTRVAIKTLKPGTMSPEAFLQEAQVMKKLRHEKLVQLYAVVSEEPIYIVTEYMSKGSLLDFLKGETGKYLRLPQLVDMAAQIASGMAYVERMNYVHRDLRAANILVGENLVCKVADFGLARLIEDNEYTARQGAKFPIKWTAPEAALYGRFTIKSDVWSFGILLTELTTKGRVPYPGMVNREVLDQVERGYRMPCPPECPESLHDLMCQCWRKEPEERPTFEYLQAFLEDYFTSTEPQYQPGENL
Compound,inhibition [1],inhibition [2] [%],IC50 [3] [nM],inhibition [4] [%],inhibition [5] [%],inhibition [6] [%],IC50 [7] [nM],inhibition [8] [%],inhibition [9] [%],inhibition [10] [%],inhibition [11] [%]
CNc1cc(Oc2cc(C(=O)Nc3cc(-n4cnc(C)c4)cc(C(F)(F)F)c3)ccc2C)ncn1,inactive,–,–,–,–,–,–,–,–,–,–
CCN1CCN(Cc2ccc(NC(=O)c3ccc(C)c(Oc4ccnc5[nH]ccc45)c3)cc2C(F)(F)F)CC1,Active,-9.4,113,70.8,45.3,32.6,56.4,73.7,42.8,> 98,0.9
CCN1CCN(Cc2ccc(NC(=O)c3ccc(C)c(/C=C/c4cnc5[nH]ccc5c4OC)c3)cc2C(F)(F)F)CC1,–,-8.3,204,48.1,58,19.5,80.9,40.6,37.1,> 98,3.2

# Reference: ChEMBL document CHEMBL5696442, “Discovery of type II inhibitors of TGFβ-activated kinase 1 (TAK1) and mitogen-activated protein kinase kinase kinase kinase 2 (MAP4K2)” (J Med Chem, 2015)
